Assay results: PubChem BioAssay
Active and inactive are the calls of the source.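 The calls were made as follows, unless noted: active = viability at or below 10% of carrier control in both of two separate runs; inconclusive = viability at or below 10% in only one of the two runs; inactive = the rest.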

Columns and labels:
[1] = reduced viability of SK-BR-3 breast cancer cells – cell-based, 24 h, human, pilot screen (AID 572); conditions: SK-BR-3 viability, CellTiter-Glo luminescence, at 10 µM, stronger effect = lower value;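 also: compound exposure lasted between 18 and 24 h rather than exactly 24 h; 100% = carrier-treated control wells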
[2] = HUVEC growth inhibition – cell-based, human, primary screen (AID 575;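 active = viability at or below 30% in both replicate assays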;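 also: 100% = median of untreated cell wells with 0.1% DMSO on each plate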); conditions: HUVEC proliferation, CellTiter-Glo luminescence, 72 h; at 10 µM; stronger effect = lower value
Outline: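 Material: primary human umbilical vein endothelial cells / Schedule: 72 h exposure, 37 °C, 5% CO2, 30 min RT equilibration / Signal: ATP-based CellTiter-Glo luminescent read / Read-out basis: percent of median DMSO-control luminescence / Control set: 32 DMSO-only cell-control wells (high), 32 MePR drug-control wells (low) per plate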

[3] = H69AR cell proliferation blockers – human, duplicate replicates, primary screen (AID 580;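 active = viability at or under a set limit in both replicates, limit being median viability minus 3 SD, cut at about 48% in these data, passing the limit was not always enough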;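 also: 100% = mean luminescence of untreated wells and 0% = no signal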); conditions: H69AR lung tumor cells viability, ATP luminescence, 72 h; at 10 µM; stronger effect = lower value
[4] = MRP1 drug-resistance reversers in H69AR cells – cell-based, doxorubicin co-treatment, pilot screen (AID 601;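 active = viability loss from added drug above about 55%, and viability with drug at most 40%, in both replicates, limit read from the data, passing the limit was not always enough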); conditions: CellTiter-Glo, 72 h, at 10 µM; for differential viability (reversal): stronger effect = higher value
[5] = yeast transport mutant growth inhibition pilot in 384-well plates, post-Golgi transport modulator project (AID 636; in the data active = inhibition above about 31%); conditions: absorbance 615 nm, about 18 h, stronger effect = higher value
[6] = growth suppression of yeast trafficking mutant, preliminary HTS, modulators of trafficking downstream of Golgi apparatus project, 1536-format plate, OD 615 nm (AID 637; in the data active = inhibition above about 30%); conditions: yeast transport mutant growth, absorbance 615 nm, 18 h; stronger effect = higher value
[7] = H69AR cells + 2 uM doxorubicin, measured here: viability with 2 uM doxorubicin, stronger effect = lower value
[8] = H69AR cells, compound alone cytotoxicity

| Compound | viability [1] | viability [2] | viability [3] | differential viability (reversal) ([4]; H69AR cells + 2 uM doxorubicin) | viability [4, 7] [%] | viability [4, 8] [%] | inhibition [5] | inhibition [6] |
| --- | --- | --- | --- | --- | --- | --- | --- | --- |
| COc1ccc(OC)c(NS(=O)(=O)Cc2ccccc2)c1 | 63% (inactive) | 102% (inactive) | 97.5% (inactive) | -14.4% (inactive) | 112 | 97.5 | -7.81% (inactive) | 1.64% (inactive) |
| COc1ccccc1CNC(=O)C(C)NS(=O)(=O)c1ccccc1 (configuration not stated) | 113% (inactive) | 106% (inactive) | 87.1% (inactive) | -11% (inactive) | 98.1 | 87.1 | -7.4% (inactive) | -0.73% (inactive) |
| CCCN(CCC)C(=O)CC(c1ccc(F)cc1)c1ccco1 (configuration not stated) | 71% (inactive) | 80.7% (inactive) | 80.8% (inactive) | -6.06% (inactive) | 86.8 | 80.8 | -5.48% (inactive) | -0.91% (inactive) |
| CCOc1ccccc1-n1c(SCC(=O)NC2CCCC2)nnc1-c1ccoc1C | 77% (inactive) | 97% (inactive) | 93% (inactive) | 1.66% (inactive) | 91.3 | 93 | 0.91% (inactive) | -4.92% (inactive) |
| COc1ccc(NC(=O)N2CCN(c3nc(-c4cccc(OC)c4)cs3)CC2)cc1 | 94% (inactive) | 49.3% (inactive) | 82.8% (inactive) | -4.01% (inactive) | 86.8 | 82.8 | -9.59% (inactive) | -4.52% (inactive) |
| c1coc(-c2nnc(-c3cccs3)o2)c1 | 106% (inactive) | 110% (inactive) | 102% (inactive) | 14% (inactive) | 87.9 | 102 | -5.33% (inactive) | 0% (inactive) |
| Cc1csc(NC(=O)Nc2cccc(Cl)c2)n1 | 102% (inactive) | 75% (inactive) | 98.6% (inactive) | 8.58% (inactive) | 90 | 98.6 | -3.73% (inactive) | -1.09% (inactive) |
| COC(=O)CSc1ncccc1-c1nc2ccccc2[nH]1 | 110% (inactive) | 96.9% (inactive) | 90.8% (inactive) | -0.73% (inactive) | 91.5 | 90.8 | -2.33% (inactive) | -5.48% (inactive) |
| O=C(Cn1c(=O)oc2ccccc21)N1CCN(c2ccccc2)CC1 | 94% (inactive) | 104% (inactive) | 88.8% (inactive) | -3.33% (inactive) | 92.1 | 88.8 | -8.63% (inactive) | 8.18% (inactive) |
| NS(=O)(=O)c1cc2c(cc1Cl)NCNS2(=O)=O | 73% (inactive) | 97.2% (inactive) | 91.3% (inactive) | -5.11% (inactive) | 96.4 | 91.3 | 0.65% (inactive) | 1.17% (inactive) |
| O=C(Nc1ccccc1C(=O)NCCCn1ccnc1)c1ccccc1 | 81% (inactive) | 94.4% (inactive) | 96.8% (inactive) | 9.21% (inactive) | 87.6 | 96.8 | -6.62% (inactive) | -8% (inactive) |
| CC(=O)N1CN(C2CCCC2)Cc2c1sc1c2CCCC1 | 95% (inactive) | 103% (inactive) | 101% (inactive) | -16% (inactive) | 117 | 101 | -8.22% (inactive) | 0.36% (inactive) |
| COc1ccc(CCN2C(=O)CC(N3CCOCC3)C2=O)cc1 (configuration not stated) | 88% (inactive) | 89.4% (inactive) | 96.2% (inactive) | 16.3% (inactive) | 79.9 | 96.2 | 2.05% (inactive) | -7.58% (inactive) |
| Cc1onc(-c2ccccc2)c1C(=O)Nc1sc2c(c1C(N)=O)CCC2 | 88.5% (inactive) | 53.5% (inactive) | 62.1% (inactive) | -20.8% (inactive) | 82.8 | 62.1 | -1.71% (inactive) | -1% (inactive) |
| c1ccc(-c2cc(-c3nc(-c4ccccn4)no3)c3ccccc3n2)cc1 | 139% (inactive) | 63.9% (inactive) | 59% (inactive) | 2.75% (inactive) | 56.3 | 59 | -2.7% (inactive) | 8% (inactive) |
| CC(N)C12CC3CC(C1)CC(C(C)N)(C3)C2 (configuration not stated) | 87% (inactive) | 110% (inactive) | 101% (inactive) | 11.4% (inactive) | 89.4 | 101 | -3.6% (inactive) | -4.18% (inactive) |
| O=C1c2ccccc2S(=O)(=O)N1Cc1nnc(-c2ccccc2Br)o1 | 88% (inactive) | 102% (inactive) | 95% (inactive) | 17% (inactive) | 78 | 95 | -5.62% (inactive) | 0.32% (inactive) |
| CC1(C2(O)CC(c3ccccc3)ON2)CCCCC1 (configuration not stated) | 108% (inactive) | 95% (inactive) | 84.1% (inactive) | -0.32% (inactive) | 84.4 | 84.1 | -4.73% (inactive) | -2.36% (inactive) |
| O=c1c2ccccc2[nH]c(=S)n1CCN1CCC(=C(c2ccc(F)cc2)c2ccc(F)cc2)CC1 | 113% (inactive) | 18.2% (active) | 78.8% (inactive) | -4.72% (inactive) | 83.6 | 78.8 | 83% (active) | 71% (active) |
